Results: ChEMBL document CHEMBL2401720, “Synthesis and structure-activity relationship studies of O-biphenyl-3-yl carbamates as peripherally restricted fatty acid amide hydrolase inhibitors” (J Med Chem, 2013)
pIC50: −log10 of the molar value. The source made the active and inactive calls. No cut-off for these calls is given here.

How the values were obtained:
[1] = tested on: Mus musculus; assay: In vivo inhibition of FAAH in ip dosed Swiss Webster mouse brain using [3H]-ethanolamine as substrate after 1 hr by liquid scintillation counting analysis; type: functional
[2] = tested on: Mus musculus; assay: In vivo inhibition of FAAH in Swiss Webster mouse brain using [3H]-ethanolamine as substrate at 1 mg/kg, ip after 1 hr by liquid scintillation counting analysis relative to control; type: functional; conditions: route intraperitoneal
[3] = tested on: Mus musculus; assay: In vivo inhibition of FAAH in Swiss Webster mouse brain using [3H]-ethanolamine as substrate at 40 mg/kg, sc after 1 hr by liquid scintillation counting analysis in presence of Abcg2 inhibitor Ko-143; type: functional, organism-based; design: dose 40 mg/kg
[4] = tested on: Mus musculus; assay: In vivo inhibition of FAAH in sc dosed Swiss Webster mouse brain using [3H]-ethanolamine as substrate after 1 hr by liquid scintillation counting analysis; type: functional, organism-based
[5] = tested on: Mus musculus; assay: In vivo inhibition of FAAH in Swiss Webster mouse liver using [3H]-ethanolamine as substrate at 1 mg/kg, ip after 1 hr by liquid scintillation counting analysis relative to control; type: functional; conditions: route intraperitoneal
[6] = tested on: Mus musculus; assay: In vivo inhibition of FAAH in ip dosed Swiss Webster mouse peripheral tissue; type: functional
[7] = tested on: Mus musculus; assay: In vivo inhibition of FAAH in ip dosed Swiss Webster mouse liver; type: functional
[8] = tested on: Mus musculus; assay: In vivo inhibition of FAAH in Swiss Webster mouse brain using [3H]-ethanolamine as substrate at 25 mg/kg, sc after 1 hr by liquid scintillation counting analysis in presence of Abcg2 inhibitor Ko-143; type: functional, organism-based; design: dose 25 mg/kg
Summary of the method: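 Adult male Swiss-Webster mice (25-30 g) got Ko-143 (15 mg/kg, i.p., in saline/PEG400/Tween80 18:1:1 with 30% DMSO) 20 min before a single s.c. dose of inhibitor in the same vehicle without DMSO. Brain taken 1 h later and homogenate supernatant (1000 × g) assayed: 37°C, 30 min, pH 7.5 Tris, 0.05% BSA, 10 μM anandamide plus [ethanolamine-3H]anandamide, aqueous-phase scintillation counting; mean ± s.e.m., n = 3-4.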

[9] = tested on: Mus musculus; assay: In vivo inhibition of FAAH in Swiss Webster mouse brain using [3H]-ethanolamine as substrate at 75 mg/kg, sc after 1 hr by liquid scintillation counting analysis; type: functional, organism-based; design: dose 75 mg/kg
[10] = biological target: T1, Fatty-acid amide hydrolase 1 (Rattus norvegicus, UniProt P97612); assay: Inhibition of Wistar rat brain FAAH using [3H]-ethanolamine as substrate preincubated for 20 mins followed by substrate addition by liquid scintillation counting analysis
T1 sequence (P97612 whole entry): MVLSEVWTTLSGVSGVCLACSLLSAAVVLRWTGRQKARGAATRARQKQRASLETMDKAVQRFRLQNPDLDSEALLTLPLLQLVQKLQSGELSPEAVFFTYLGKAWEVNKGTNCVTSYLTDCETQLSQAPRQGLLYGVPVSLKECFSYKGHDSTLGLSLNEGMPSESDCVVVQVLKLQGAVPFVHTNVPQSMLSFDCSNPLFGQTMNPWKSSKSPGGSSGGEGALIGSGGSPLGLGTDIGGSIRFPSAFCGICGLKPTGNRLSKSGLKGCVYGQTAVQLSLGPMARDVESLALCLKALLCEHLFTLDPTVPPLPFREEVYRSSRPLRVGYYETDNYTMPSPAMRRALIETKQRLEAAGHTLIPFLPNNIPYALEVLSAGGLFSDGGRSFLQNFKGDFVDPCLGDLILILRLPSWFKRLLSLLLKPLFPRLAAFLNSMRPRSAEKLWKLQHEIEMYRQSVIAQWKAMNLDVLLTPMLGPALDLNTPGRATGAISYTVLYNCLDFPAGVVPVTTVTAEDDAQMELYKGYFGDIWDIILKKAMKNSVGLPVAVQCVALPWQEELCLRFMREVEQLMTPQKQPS
Summary of the method: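 FAAH source was the membrane homogenate of Wistar rat brain (50 μg protein). It was preincubated with inhibitor for 20 min at 37°C, then incubated 30 min at 37°C in Tris 50 mM pH 7.5 with 0.05% fatty acid-free BSA, 10 μM anandamide and anandamide[ethanolamine-3H]. The reaction was stopped with chloroform/methanol (1:1), and aqueous-layer radioactivity was counted by liquid scintillation to give IC50.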

Structure (SMILES)	ED50 [1]	inhibition in vivo at 1 mg/kg [2]	inhibition [3]	inhibition [4]	inhibition in vivo at 1 mg/kg [5]	ED50 [6]	ED50 [7]	inhibition [8]	inhibition [9]	pIC50 [10]
NC(=O)c1cccc(-c2cc(O)cc(OC(=O)NC3CCCCC3)c2)c1	75 mg/kg	-4.2%	Active	Dose-dependent effect	89.5%					
NC(=O)c1cccc(-c2cc(OC(=O)NC3CCCCC3)ccc2O)c1	40 mg/kg	-3%		Dose-dependent effect	91.7%	0.2 mg/kg	0.2 mg/kg	Active		
NC(=O)c1cccc(-c2cc(OC(=O)NC3CCCCC3)ccc2C(=O)O)c1		-2.1%	inactive	Dose-dependent effect	86.3%				inactive	
CC(O)c1cccc(-c2cc(OC(=O)NC3CCCCC3)ccc2O)c1 (stereo not given)		89.6%			80.9%					8.70
